≈ marks a conversion by molar mass, not a printed value. Calls of active or inactive are those of the source. The rule behind the calls is not given here.
Columns and labels:
Candida albicans = experiment: Antifungal activity against Candida albicans; assay type: functional
In short: (§1)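 In vitro MIC determination by standard agar method, cited from earlier work; fungal strains tested were Candida albicans, Fusarium oxysporum, Aspergillus flavus, Aspergillus niger and Cryptococcus neoformans, with miconazole and fluconazole run as reference standards.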

Fusarium oxysporum [1] = experiment: Antifungal activity against Fusarium oxysporum; assay type: functional; in short: as §1
Aspergillus flavus [2] = experiment: Antifungal activity against Aspergillus flavus; assay type: functional; in short: as §1
Aspergillus niger [3] = experiment: Antifungal activity against Aspergillus niger; assay type: functional; in short: as §1
Cryptococcus neoformans [4] = experiment: Antifungal activity against Cryptococcus neoformans up to 200 ug/ml; assay type: functional, organism-based; in short: as §1
Cryptococcus neoformans [5] = experiment: Antifungal activity against Cryptococcus neoformans; assay type: functional; in short: as §1
Aspergillus niger [6] = experiment: Antifungal activity against Aspergillus niger up to 200 ug/ml; assay type: functional, organism-based; in short: as §1
Fusarium oxysporum [7] = experiment: Antifungal activity against Fusarium oxysporum up to 200 ug/ml; assay type: functional, organism-based; in short: as §1
Aspergillus flavus [8] = experiment: Antifungal activity against Aspergillus flavus up to 200 ug/ml; assay type: functional, organism-based; in short: as §1

**Q.** Which results are given for `CN1CCC(n2cc(-c3noc(-c4ccc(Cl)cc4)n3)nn2)CC1`?
**A.** MIC (Candida albicans): 35 µg/mL (≈ 102 µM); MIC (Fusarium oxysporum [1]): 50 µg/mL (≈ 145 µM); MIC (Aspergillus flavus [2]): 15 µg/mL (≈ 43.5 µM); MIC (Aspergillus niger [3]): 15 µg/mL (≈ 43.5 µM); Activity (Cryptococcus neoformans [4]): inactive

**Q.** With `CS(=O)(=O)N1CCC(n2cc(-c3noc(-c4ccc(Cl)cc4)n3)nn2)CC1` as the compound, how does the MIC (Cryptococcus neoformans [5]) read?
**A.** 40 µg/mL (≈ 97.8 µM)

**Q.** What about the MIC (Candida albicans) of the same compound?
**A.** 30 µg/mL (≈ 73.4 µM)

**Q.** What about the MIC (Fusarium oxysporum [1]) of the same compound?
**A.** 35 µg/mL (≈ 85.6 µM)

**Q.** And the MIC (Aspergillus flavus [2])?
**A.** 15 µg/mL (≈ 36.7 µM)

**Q.** And the MIC (Aspergillus niger [3])?
**A.** 15 µg/mL (≈ 36.7 µM)

**Q.** What does the source list for `O=C(c1ccc(Cl)cc1)N1CCC(n2cc(-c3noc(-c4ccccc4)n3)nn2)CC1`?
**A.** MIC (Cryptococcus neoformans [5]): 45 µg/mL (≈ 103 µM); MIC (Candida albicans): 45 µg/mL (≈ 103 µM); MIC (Fusarium oxysporum [1]): 40 µg/mL (≈ 92 µM); MIC (Aspergillus flavus [2]): 40 µg/mL (≈ 92 µM); MIC (Aspergillus niger [3]): 42.5 µg/mL (≈ 97.7 µM)

**Q.** `CCCC(=O)N1CCC(n2cc(-c3noc(-c4ccccc4)n3)nn2)CC1` was tested. Which MIC (Cryptococcus neoformans [5]) did it give?
**A.** 150 µg/mL (≈ 409 µM)

**Q.** And the MIC (Candida albicans)?
**A.** 90 µg/mL (≈ 246 µM)

**Q.** And the MIC (Fusarium oxysporum [1])?
**A.** 100 µg/mL (≈ 273 µM)

**Q.** What about the MIC (Aspergillus flavus [2]) of the same compound?
**A.** 35 µg/mL (≈ 95.5 µM)

**Q.** What about the MIC (Aspergillus niger [3]) of the same compound?
**A.** 47.5 µg/mL (≈ 130 µM)

**Q.** Which MIC (Candida albicans) does the source give for `CCC(=O)N1CCC(n2cc(-c3noc(-c4ccc(Cl)cc4)n3)nn2)CC1` here?
**A.** 35 µg/mL (≈ 90.5 µM)

**Q.** And the MIC (Fusarium oxysporum [1])?
**A.** 40 µg/mL (≈ 103 µM)

**Q.** And the MIC (Aspergillus flavus [2])?
**A.** 30 µg/mL (≈ 77.6 µM)

**Q.** What about the MIC (Aspergillus niger [3]) of the same compound?
**A.** 100 µg/mL (≈ 259 µM)

**Q.** What about the Activity (Cryptococcus neoformans [4]) of the same compound?
**A.** inactive

**Q.** `CCC(=O)N1CCC(n2cc(-c3noc(-c4ccccc4)n3)nn2)CC1` was tested. Which MIC (Candida albicans) did it give?
**A.** 50 µg/mL (≈ 142 µM)

**Q.** And the MIC (Fusarium oxysporum [1])?
**A.** 60 µg/mL (≈ 170 µM)

**Q.** And the MIC (Aspergillus flavus [2])?
**A.** 30 µg/mL (≈ 85.1 µM)

**Q.** And the Activity (Cryptococcus neoformans [4])?
**A.** inactive

**Q.** And the Activity (Aspergillus niger [6])?
**A.** inactive

**Q.** What does the source list for `OC(Cn1cncn1)(Cn1cncn1)c1ccc(F)cc1F` [FLUCONAZOLE]?
**A.** MIC (Cryptococcus neoformans [5]): 5 µg/mL (≈ 16.3 µM); MIC (Candida albicans): 5 µg/mL (≈ 16.3 µM); MIC (Fusarium oxysporum [1]): 5 µg/mL (≈ 16.3 µM); MIC (Aspergillus flavus [2]): 5 µg/mL (≈ 16.3 µM); MIC (Aspergillus niger [3]): 10 µg/mL (≈ 32.7 µM)

**Q.** Which MIC (Cryptococcus neoformans [5]) does the source give for `O=C(c1ccccc1)N1CCC(n2cc(-c3noc(-c4ccccc4)n3)nn2)CC1` here?
**A.** 100 µg/mL (≈ 250 µM)

**Q.** What about the MIC (Candida albicans) of the same compound?
**A.** 90 µg/mL (≈ 225 µM)

**Q.** And the MIC (Aspergillus flavus [2])?
**A.** 65 µg/mL (≈ 162 µM)

**Q.** And the Activity (Aspergillus niger [6])?
**A.** inactive

**Q.** And the Activity (Fusarium oxysporum [7])?
**A.** inactive

**Q.** With `CC(=O)N1CCC(n2cc(-c3noc(-c4ccccc4)n3)nn2)CC1` as the compound, how does the MIC (Candida albicans) read?
**A.** 35 µg/mL (≈ 103 µM)

**Q.** And the MIC (Fusarium oxysporum [1])?
**A.** 35 µg/mL (≈ 103 µM)

**Q.** What about the MIC (Aspergillus niger [3]) of the same compound?
**A.** 95 µg/mL (≈ 281 µM)

**Q.** And the Activity (Cryptococcus neoformans [4])?
**A.** inactive

**Q.** And the Activity (Aspergillus flavus [8])?
**A.** inactive

**Q.** Which MIC (Cryptococcus neoformans [5]) does the source give for `Cc1ccc(S(=O)(=O)N2CCC(n3cc(-c4noc(-c5ccccc5)n4)nn3)CC2)cc1` here?
**A.** 40 µg/mL (≈ 88.8 µM)

**Q.** What about the MIC (Candida albicans) of the same compound?
**A.** 60 µg/mL (≈ 133 µM)

**Q.** And the MIC (Fusarium oxysporum [1])?
**A.** 70 µg/mL (≈ 155 µM)

**Q.** And the MIC (Aspergillus flavus [2])?
**A.** 45 µg/mL (≈ 99.9 µM)

**Q.** What about the MIC (Aspergillus niger [3]) of the same compound?
**A.** 37.5 µg/mL (≈ 83.2 µM)

**Q.** With `c1ccc(-c2nc(-c3cn(C4CCNCC4)nn3)no2)cc1` as the compound, how does the MIC (Cryptococcus neoformans [5]) read?
**A.** 90 µg/mL (≈ 304 µM)

**Q.** What about the MIC (Candida albicans) of the same compound?
**A.** 60 µg/mL (≈ 202 µM)

**Q.** And the MIC (Fusarium oxysporum [1])?
**A.** 100 µg/mL (≈ 337 µM)

**Q.** What about the MIC (Aspergillus flavus [2]) of the same compound?
**A.** 50 µg/mL (≈ 169 µM)

**Q.** What about the MIC (Aspergillus niger [3]) of the same compound?
**A.** 100 µg/mL (≈ 337 µM)

**Q.** Which results are given for `CC(=O)N1CCC(n2cc(-c3noc(-c4ccc(Cl)cc4)n3)nn2)CC1`?
**A.** MIC (Candida albicans): 40 µg/mL (≈ 107 µM); MIC (Fusarium oxysporum [1]): 30 µg/mL (≈ 80.5 µM); MIC (Aspergillus flavus [2]): 150 µg/mL (≈ 402 µM); MIC (Aspergillus niger [3]): 70 µg/mL (≈ 188 µM); Activity (Cryptococcus neoformans [4]): inactive

**Q.** What does the source list for `CC(C)(C)OC(=O)N1CCC(n2cc(-c3noc(-c4ccccc4)n3)nn2)CC1`?
**A.** MIC (Cryptococcus neoformans [5]): 120 µg/mL (≈ 303 µM); MIC (Candida albicans): 80 µg/mL (≈ 202 µM); MIC (Aspergillus flavus [2]): 85 µg/mL (≈ 214 µM); MIC (Aspergillus niger [3]): 100 µg/mL (≈ 252 µM); Activity (Fusarium oxysporum [7]): inactive

**Q.** What does the source list for `CN1CCC(n2cc(-c3noc(-c4ccccc4)n3)nn2)CC1`?
**A.** MIC (Candida albicans): 50 µg/mL (≈ 161 µM); MIC (Fusarium oxysporum [1]): 60 µg/mL (≈ 193 µM); MIC (Aspergillus flavus [2]): 30 µg/mL (≈ 96.7 µM); Activity (Cryptococcus neoformans [4]): inactive; Activity (Aspergillus niger [6]): inactive

**Q.** Which results are given for `O=C(c1ccccc1)N1CCC(n2cc(-c3noc(-c4ccc(Cl)cc4)n3)nn2)CC1`?
**A.** MIC (Cryptococcus neoformans [5]): 100 µg/mL (≈ 230 µM); MIC (Candida albicans): 75 µg/mL (≈ 172 µM); MIC (Fusarium oxysporum [1]): 85 µg/mL (≈ 195 µM); MIC (Aspergillus flavus [2]): 65 µg/mL (≈ 149 µM); Activity (Aspergillus niger [6]): inactive

**Q.** Which MIC (Cryptococcus neoformans [5]) does the source give for `Clc1ccc(COC(Cn2ccnc2)c2ccc(Cl)cc2Cl)c(Cl)c1` (stereo not given) [MICONAZOLE] here?
**A.** 25 µg/mL (≈ 60.1 µM)

**Q.** And the MIC (Candida albicans)?
**A.** 25 µg/mL (≈ 60.1 µM)

**Q.** What about the MIC (Fusarium oxysporum [1]) of the same compound?
**A.** 25 µg/mL (≈ 60.1 µM)

**Q.** What about the MIC (Aspergillus flavus [2]) of the same compound?
**A.** 12.5 µg/mL (≈ 30 µM)

**Q.** What about the MIC (Aspergillus niger [3]) of the same compound?
**A.** 12.5 µg/mL (≈ 30 µM)

**Q.** For `CCN1CCC(n2cc(-c3noc(-c4ccc(Cl)cc4)n3)nn2)CC1`, which MIC (Cryptococcus neoformans [5]) is on record?
**A.** 100 µg/mL (≈ 279 µM)

**Q.** And the MIC (Candida albicans)?
**A.** 70 µg/mL (≈ 195 µM)

**Q.** And the MIC (Fusarium oxysporum [1])?
**A.** 80 µg/mL (≈ 223 µM)

**Q.** What about the MIC (Aspergillus flavus [2]) of the same compound?
**A.** 35 µg/mL (≈ 97.5 µM)

**Q.** What about the MIC (Aspergillus niger [3]) of the same compound?
**A.** 40 µg/mL (≈ 111 µM)

**Q.** With `CCN1CCC(n2cc(-c3noc(-c4ccccc4)n3)nn2)CC1` as the compound, how does the MIC (Cryptococcus neoformans [5]) read?
**A.** 150 µg/mL (≈ 462 µM)

**Q.** What about the MIC (Candida albicans) of the same compound?
**A.** 90 µg/mL (≈ 277 µM)

**Q.** What about the MIC (Fusarium oxysporum [1]) of the same compound?
**A.** 100 µg/mL (≈ 308 µM)

**Q.** What about the MIC (Aspergillus flavus [2]) of the same compound?
**A.** 35 µg/mL (≈ 108 µM)

**Q.** What about the MIC (Aspergillus niger [3]) of the same compound?
**A.** 47.5 µg/mL (≈ 146 µM)

**Q.** Which MIC (Cryptococcus neoformans [5]) does the source give for `c1ccc(CN2CCC(n3cc(-c4noc(-c5ccccc5)n4)nn3)CC2)cc1` here?
**A.** 70 µg/mL (≈ 181 µM)

**Q.** And the MIC (Candida albicans)?
**A.** 50 µg/mL (≈ 129 µM)

**Q.** What about the MIC (Fusarium oxysporum [1]) of the same compound?
**A.** 65 µg/mL (≈ 168 µM)

**Q.** And the MIC (Aspergillus flavus [2])?
**A.** 50 µg/mL (≈ 129 µM)

**Q.** And the MIC (Aspergillus niger [3])?
**A.** 150 µg/mL (≈ 388 µM)

**Q.** With `CS(=O)(=O)N1CCC(n2cc(-c3noc(-c4ccccc4)n3)nn2)CC1` as the compound, how does the MIC (Cryptococcus neoformans [5]) read?
**A.** 25 µg/mL (≈ 66.8 µM)

**Q.** And the MIC (Candida albicans)?
**A.** 50 µg/mL (≈ 134 µM)

**Q.** And the MIC (Fusarium oxysporum [1])?
**A.** 30 µg/mL (≈ 80.1 µM)

**Q.** What about the MIC (Aspergillus flavus [2]) of the same compound?
**A.** 40 µg/mL (≈ 107 µM)

**Q.** And the MIC (Aspergillus niger [3])?
**A.** 40 µg/mL (≈ 107 µM)

Source: ChEMBL document CHEMBL1759954, “Synthesis of some novel 3-(1-(1-substitutedpiperidin-4-yl)-1H-1,2,3-triazol-4-yl)-5-substituted phenyl-1,2,4-oxadiazoles as antifungal agents” (2011)
